Assay outcomes: PubChem, Sanford-Burnham Center for Chemical Genomics
Shown are actives, neighbours in structure and some others; about 3.9% of the full set was active somewhere.
tim10-1 inh – growth inhibitors of tim10-1 mutant yeast, primary screen, luminescence, uHTS; S. cerevisiae tim10-1 ts strain growth, BacTiter-Glo, 24 h; inhibition, % at 20 µM; 330,000 tested, 2.2% active; AID 463190, 2010;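 active = inhibition of at least 40%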;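 note: mutant grown at 25 °C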
tim23-1 inh – growth inhibitors of tim23-1 mutant yeast, primary screen, luminescence, uHTS; S. cerevisiae tim23-1 growth, BacTiter-Glo luminescence, 24 h; inhibition, % at 20 µM; 330,000 tested, 1.3% active; AID 463212, 2010;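 active = growth inhibition of the mutant yeast at or above 50%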;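 note: temperature-sensitive mutant grown at 25 °C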
UPR XBP1 act – activators of adaptive XBP1 UPR arm, primary screen, cell-based, CHO-XBP1 luciferase reporter, luminescence, uHTS; 330,000 tested, 0.33% active; activation, % at 20 µM; IRE1-XBP1 UPR activation; percent of tunicamycin response, DMSO as zero; AID 463104, 2010;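 active = versus positive control, 20 µM dose yields 30% or more activation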
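Material: CHO-XBP1 cells stably carrying IRE1-XBP1-driven luciferase reporter | Medium: F12 with 10% serum | Compound dosing: 20 µM single concentration, DMSO 1% | Incubation: Overnight seeding at 37 °C, 6 h compound treatment at 37 °C | Detection: Steady-Glo luminescence read | Read-out basis: % activation of reporter signal versus tunicamycin and DMSO controls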
UPR CHOP act – activators of apoptotic CHOP UPR arm, primary screen, cell-based, CHO-CHOP luciferase reporter, luminescence, uHTS | UPR activation; percent of tunicamycin response over DMSO baseline | activation, % at 10 µM | 330,000 tested, 0.34% active | AID 449763, 2010;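 active = at 10 µM dose, activation of 40% or more, normalized to positive control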
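Material: CHO-CHOP cells, stable luciferase reporter of PERK-eIF2a-CHOP signalling; quantity: 500 reporter cells seeded per well; buffer or medium: F12 medium containing 10% fetal bovine serum; compound: one dose, 10 µM in 0.5% DMSO; incubation: 6 h compound treatment, 37 °C; measured by: Steady-Glo luciferase luminescence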
TIM10 inh – growth inhibitors of isogenic TIM10 control yeast, primary screen, counter-screen for tim10-1 yeast inhibitor project, luminescence, uHTS; 330,000 tested, 1.4% active; AID 463195, 2010; S. cerevisiae TIM10 strain growth, BacTiter-Glo luminescence, 24 h; inhibition, % at 10 µM;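 active = inhibition of 40% or more at the single tested concentration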;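 note: wild-type TIM10 isogenic control strain grown at permissive 25 °C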
tim10 confirm – growth inhibitors of wild-type TIM10 yeast, confirmation, counter-screen for tim10-1 synthetic lethality project, single concentration, luminescence, S. cerevisiae; S. cerevisiae tim10 strain growth, BacTiter-Glo luminescence, 24 h; AID 463215, 2010; inhibition, % at 10 µM; 4,600 tested, 63% active; shares compounds with TIM10 inh;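 active = inhibition of yeast growth at or above a set limit in either of two replicates at 10 µM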; note: this counterscreen used the strain with wild-type TIM10
tim23-1 confirm – tim23-1 mutant yeast growth inhibitors, confirmation, luminescence, single concentration. shares compounds with tim23-1 inh. S. cerevisiae tim23-1 growth, BacTiter-Glo luminescence, 24 h. inhibition, % at 20 µM. 4,400 tested, 83% active. AID 463218, 2010;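 active = inhibition above about 39% in either of two replicate wells at 20 µM, limit read from the data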;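 note: temperature-sensitive tim23-1 mutant grown at 25 °C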
Numbers stand for hits.

Cc1cccnc1NC(=O)c1cccc(S(=O)(=O)NCc2ccccc2)c1 was read as tim10-1 inh inactive, tim23-1 inh inactive, UPR XBP1 act inactive, UPR CHOP act inactive and TIM10 inh inactive.
`CCOC(=O)NC(=S)Nc1ccc(C(C)(C)C)cc1Br` gave tim10-1 inh inactive, tim23-1 inh inactive, UPR XBP1 act inactive, UPR CHOP act inactive, TIM10 inh 50 and tim10 confirm 39.
`COc1ccc(C2C(C#N)=C3NC(=O)c4c(sc5c4CCCCC5)N3C3=C2C(=O)CC(C)(C)C3)cc1` (centres undefined) gave tim10-1 inh inactive, tim23-1 inh inactive, UPR XBP1 act inactive, UPR CHOP act inactive, TIM10 inh 43 and tim10 confirm inactive.
CC(C)(C)C(=O)/C(=C\c1ccc([N+](=O)[O-])cc1)n1cncn1 was read as tim10-1 inh inactive, tim23-1 inh inactive, UPR XBP1 act inactive, UPR CHOP act inactive, TIM10 inh 61 and tim10 confirm inactive.
Cc1c(C(=O)N2CCOCC2)sc2nc(-c3ccccc3)cn12 was read as tim10-1 inh inactive, tim23-1 inh inactive, UPR XBP1 act inactive, UPR CHOP act inactive and TIM10 inh inactive.
For c1ccc2c(c1)NC1(CCCCCC1)n1c-2nc2ccccc21 the results were tim10-1 inh inactive, tim23-1 inh inactive, UPR XBP1 act inactive, UPR CHOP act inactive, TIM10 inh 42 and tim10 confirm inactive.
COc1ccc(Cn2c(=O)oc3ccc(C)cc32)cc1 was read as tim10-1 inh inactive, tim23-1 inh inactive, UPR XBP1 act inactive, UPR CHOP act inactive, TIM10 inh 97.3 and tim10 confirm inactive.
Screening COc1cccc(NC(=O)CN(C)C(=O)C(C)Sc2ccccc2)c1 (centres undefined) returned tim10-1 inh inactive, tim23-1 inh inactive, UPR XBP1 act inactive, UPR CHOP act inactive and TIM10 inh inactive.
For O=C(Nc1csc(Cl)c1)c1ccccc1 the results were tim10-1 inh inactive, tim23-1 inh 55.5, UPR XBP1 act inactive, UPR CHOP act inactive, TIM10 inh 43.2, tim10 confirm 41.2 and tim23-1 confirm 68.8.
`Cc1csc(NC(=O)C2=NN(c3ccccc3)C(=O)CC2)n1` gave tim10-1 inh inactive, tim23-1 inh inactive, UPR XBP1 act inactive, UPR CHOP act inactive and TIM10 inh inactive.
For CCOC(=O)COn1c(=O)c(-c2cccs2)[n+]([O-])c2ccccc21 the results were tim10-1 inh inactive, tim23-1 inh inactive, UPR XBP1 act inactive, UPR CHOP act inactive, TIM10 inh 41.8 and tim10 confirm inactive.
For Cc1cc(C(=O)COC(=O)C2=COCCO2)c(C)n1-c1ccccc1 the results were tim10-1 inh inactive, tim23-1 inh inactive, UPR XBP1 act inactive, UPR CHOP act inactive and TIM10 inh inactive.
`COc1ccc(S(=O)(=O)N(C)c2ccc(C(=O)N3CCCCC3)cc2)cc1` gave tim10-1 inh inactive, tim23-1 inh inactive, UPR XBP1 act inactive, UPR CHOP act inactive and TIM10 inh inactive.
Clc1ccc(-c2noc(CSc3nnc(-c4ccncc4)n3-c3ccccc3)n2)cc1 was read as tim10-1 inh inactive, tim23-1 inh inactive, UPR XBP1 act inactive, UPR CHOP act inactive, TIM10 inh 48 and tim10 confirm 36.
Screening Cc1ccc(NC(=O)c2ccc3c(c2)OCCO3)cc1S(=O)(=O)Nc1cccc(Cl)c1 returned tim10-1 inh inactive, tim23-1 inh inactive, UPR XBP1 act inactive, UPR CHOP act inactive, TIM10 inh 43 and tim10 confirm inactive.
Cc1cccc(CC(C)NC(=O)c2oc3c(F)cccc3c2C)n1 (centres undefined) was read as tim10-1 inh inactive, tim23-1 inh inactive, UPR XBP1 act inactive, UPR CHOP act inactive and TIM10 inh inactive.
